Compound activity (PubChem)
Most compounds without a hit are left out; they make up all but 3.8% or so of the library.
BB579 growth dn = yeast BB579 growth reduction in restrictive medium; S. cerevisiae BB579 growth, OD615, 48 h; inhibition, % at 10 µM; 0.51% of 140,000 active;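 active = inhibition above a set limit, 3 SD over the mean compound inhibition, cut at about 44% in these data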
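Detection: OD615 turbidity measurement; Material: Saccharomyces cerevisiae DeaD strain BB579, replicative lifespan model yeast; Timing: 48 h exposure, 30 °C; Doses: single 10 µM dose; Medium: CSMM-D restrictive synthetic medium containing dextrose (glucose); Controls: amphotericin B at 10 µg/mL as positive control.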
Measles CPE = protection of cells from measles virus; 1.5% of 140,000 active; protection (pct of control), % at 4 µM; AID 841; Measles virus-infected cells, CPE protection, absorbance; in the data active = protection mostly above about 24%, no sharp cut-off; inactive = mostly below about 26%
Yeast life ext = yeast lifespan extension. S. cerevisiae growth with nicotinamide, OD615; deaD strain in restrictive glucose medium. 0.68% of 130,000 active. inhibition of the nicotinamide effect, % at 10 µM. AID 775;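 active = inhibition above a set limit, placed 3 SD over the median of all compounds, cut at about 26% in these data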;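 note: 0% = nicotinamide-treated wells and 100% = cells grown without nicotinamide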
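Test system: DeaD-strain S. cerevisiae / Buffer or medium: restrictive glucose medium / Also added: nicotinamide 1.5 mM / Doses: one concentration, 10 µM, DMSO 0.25% / Schedule: 48 h at 30 °C / Signal: OD615 measurement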
RAM network inh = yeast RAM network inhibition; S. cerevisiae dse1pr::URA3 reporter, 5-FOA growth OD615, 2 d; analog-sensitive cbk1-as2 kinase mutant strain; inhibition, % at 50 µM; 1.8% of 190,000 active; AID 868;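 active = inhibition above a set limit, 3 SD over mean compound inhibition, cut at about 8.4% in these data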;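 note: 0% = DMSO-only wells with no growth and 100% = 10 µM 1-NA-PP1 full growth; inhibition rescues growth on 5-FOA so higher OD means more RAM inhibition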
sdo1 growth = restores growth of sdo1-depleted yeast; S. cerevisiae sdo1-depleted JHY4D growth rescue, OD600 30 h; hits give high values; pdr5 snq2 efflux-pump mutant strain; z-score at 10 µM; 0.21% of 140,000 active; AID 817;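 active = z-score above 3 at both the 24 hr and the 30 hr optical density reads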;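 note: z-score against mean and SD of all compound wells on the same plate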
Numbers without * were called inactive; nt = no result shown.

SMILES	BB579 growth dn	Measles CPE	Yeast life ext	RAM network inh	sdo1 growth
Cc1ccc(CNc2nc3ccccc3s2)s1	-37.7	4.2	32.4*	0.2	-1.91
Clc1ccc(-n2nnnc2-c2ccccc2)cc1	-0.7	51.7*	-20.6	-0.4	0.31
Nc1c(C2=NCCO2)nnn1Cc1ccccc1	1.6	40.7*	-3.0	0.3	0.14
Cc1cccc(N(CC(=O)NC2CCCCC2)C(=O)CCCC(=O)Nc2ccccn2)c1	-30.2	32.9*	nt	-0.5	1.8
c1ccc(-c2nc(NCC3CCCO3)c3oc4ccccc4c3n2)cc1 (centres undefined)	-58.7	79.9*	-12.9	1.0	-1.31
CCCCc1c(O)nc(SCC(=O)Nc2ccc3c(c2)CCC3)[nH]c1=O	-17.5	49.0*	10.8	6.0	-0.41
COc1cc(OC)cc(C(=O)NCC(=O)OC2CCOC2=O)c1 (centres undefined)	-21.0	6.3	-4.5	2.7	1
CN1CCN(c2ncccc2S(=O)(=O)N2CCCCC2)CC1	-50.4	20.1	nt	1.0	-0.09
CSc1nc(Cl)c(Cc2ccc(OCC(C)C)cc2)c(N2CCOCC2)n1	-19.1	22.8	4.4	8.6*	-0.61
O=C(/C=C/c1ccccc1)Nc1cccc(S(=O)(=O)Nc2ccccc2F)c1	-8.2	4.4	8.6	9.3*	-1
Cc1ccc(NS(=O)(=O)c2ccc(OCC(=O)NCc3ccco3)cc2)cc1	-16.4	53.3*	-14.6	1.5	0.47
N#Cc1c2nc3ccccc3nc2n2cc(NC(=O)c3ccc(F)cc3)ccc12	-19.6	2.5	-2.2	9.8*	0.33
COCCOC(=O)c1c(C)oc2ccc(OS(C)(=O)=O)cc12	nt	nt	nt	2.5	nt
CCN(CC)c1ccc(/C=C2/C(=O)c3ccc(C(=O)O)cc3C2=O)cc1	-42.9	11.3	9.3	9.9*	-0.03
CCOc1ccc(-c2nn(-c3ccccc3)cc2/C=C2\SC(=S)N(C3CCS(=O)(=O)C3)C2=O)cc1 (centres undefined)	-54.7	11.7	0.2	9.3*	0.91
CCOC(=O)N1CCC(NC(=O)C2CCN(c3nc(-c4ccc(OC)cc4)no3)CC2)CC1	-20.1	44.2*	-6.8	4.0	-1.24
O=C(CN1C(=O)NC2(CCCc3ccccc32)C1=O)N1CCN(C(=O)c2ccco2)CC1 (centres undefined)	-39.7	2.8	-15.2	-0.2	0.85
Cc1cc(C(=O)Nc2ccc3c(c2)CCC3)c2ccccc2n1	nt	nt	nt	2.7	nt
CCOC(=O)CCSc1nc(C)c2cc(C)ccc2n1	-6.8	8.3	-7.0	0.1	-0.45
COCc1cc(C)nc(OCC(=O)N/N=C/c2ccc(C)o2)c1C#N	nt	nt	nt	-0.2	nt
O=C(COC(=O)c1cc2ccccc2cc1O)NC(=O)NCc1ccco1	nt	nt	nt	2.7	nt
CCOc1ccc(-n2c(=O)c3sccc3n(CC(=O)Nc3cccc(OC)c3)c2=O)cc1	nt	nt	nt	4.5	nt
Cc1c(C(=O)O)oc2c1/C(=N\O)CC(C)(C)C2	-32.7	44.0*	6.4	0.0	0.11
COc1cc(Br)cc(-c2nc3c(c(=O)[nH]c(=O)n3Cc3ccccc3)n2C)c1O	-42.8	4.4	63.3*	2.7	-0.17
CCCCCC/C(C)=C1/SC(=S)NC1=O	95.4*	2.9	-13.0	2.3	-1.89
SMILES	BB579 growth dn	Measles CPE	Yeast life ext	RAM network inh	sdo1 growth
COc1ccc(NCC(=O)N/N=C/c2cc([N+](=O)[O-])ccc2N2CCCC2)cc1	nt	nt	nt	2.9	nt
c1ccc(CSc2ccc(-c3cccs3)nn2)nc1	nt	nt	nt	-1.3	nt
Cc1cc(C)n2nc(C(=O)NCc3ccccc3)cc2n1	-27.1	42.5*	-20.2	0.1	1.08
CCOC(=O)c1ccc(N=C2SC(C(=O)NCCc3ccccc3)CC(=O)N2C)cc1 (centres undefined)	nt	nt	nt	9.5*	nt
COC(=O)c1ccccc1NC(=S)NC(=O)COc1ccc(C(C)C)cc1	-24.9	4.2	2.8	9.2*	0
CCn1cc(C(=O)NC2CCCCCC2)c2cc(OC)c(OC)cc2c1=O	-76.9	11.0	-12.7	-1.1	-0.14
O=C(c1c(F)c(F)c(F)c(F)c1F)N1CCN(c2cccc(C(F)(F)F)c2)CC1	-30.2	8.5	-3.9	5.5	-0.41
Cn1nnnc1SCC(=O)C(C)(C)C	nt	nt	nt	1.9	nt
